Shown are actives, neighbours in structure and some others; about 2.3% of the full set was active somewhere.
TRPC4 act: activators of mouse TRPC4 channel | HEK293 TRPC4beta/mu-opioid, Fluo4 calcium fluorescence; stronger effect = higher value | Q9QUQ5 | hit rate 0.49% among 310,000 | B-score at 10 µM | AID 2237;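 active = B-score above 5 SD of library B-scores, and initial fluorescence ratio not above library mean plus 5 SD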;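 also: positive B-score marks a calcium rise read as TRPC4 activation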
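System – HEK293 cells stably co-expressing mouse TRPC4beta and mu-opioid receptor · Signal – Fluo4 calcium-sensitive dye fluorescence, kinetic, 1 Hz baseline · Benchmarks – buffer (low) and maximal DAMGO (high) · Read-out – B score of integrated fluorescence ratio per well · Incubation – dye loading 45 min room temperature, 110 s kinetic read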
TRPC6 activator: activators of mouse TRPC6 channel. Q61143. HEK293-TRPC6 membrane potential dye fluorescence; stronger effect = higher value. B-score at 10 µM. hit rate 0.13% among 310,000. AID 2550;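 active = B-score of the integrated fluorescence ratio above library mean plus 3 SD, and starting fluorescence ratio within library mean plus 5 SD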;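 also: higher score means more depolarization so channel activation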
Target sequence (Q61143 whole entry, looked up): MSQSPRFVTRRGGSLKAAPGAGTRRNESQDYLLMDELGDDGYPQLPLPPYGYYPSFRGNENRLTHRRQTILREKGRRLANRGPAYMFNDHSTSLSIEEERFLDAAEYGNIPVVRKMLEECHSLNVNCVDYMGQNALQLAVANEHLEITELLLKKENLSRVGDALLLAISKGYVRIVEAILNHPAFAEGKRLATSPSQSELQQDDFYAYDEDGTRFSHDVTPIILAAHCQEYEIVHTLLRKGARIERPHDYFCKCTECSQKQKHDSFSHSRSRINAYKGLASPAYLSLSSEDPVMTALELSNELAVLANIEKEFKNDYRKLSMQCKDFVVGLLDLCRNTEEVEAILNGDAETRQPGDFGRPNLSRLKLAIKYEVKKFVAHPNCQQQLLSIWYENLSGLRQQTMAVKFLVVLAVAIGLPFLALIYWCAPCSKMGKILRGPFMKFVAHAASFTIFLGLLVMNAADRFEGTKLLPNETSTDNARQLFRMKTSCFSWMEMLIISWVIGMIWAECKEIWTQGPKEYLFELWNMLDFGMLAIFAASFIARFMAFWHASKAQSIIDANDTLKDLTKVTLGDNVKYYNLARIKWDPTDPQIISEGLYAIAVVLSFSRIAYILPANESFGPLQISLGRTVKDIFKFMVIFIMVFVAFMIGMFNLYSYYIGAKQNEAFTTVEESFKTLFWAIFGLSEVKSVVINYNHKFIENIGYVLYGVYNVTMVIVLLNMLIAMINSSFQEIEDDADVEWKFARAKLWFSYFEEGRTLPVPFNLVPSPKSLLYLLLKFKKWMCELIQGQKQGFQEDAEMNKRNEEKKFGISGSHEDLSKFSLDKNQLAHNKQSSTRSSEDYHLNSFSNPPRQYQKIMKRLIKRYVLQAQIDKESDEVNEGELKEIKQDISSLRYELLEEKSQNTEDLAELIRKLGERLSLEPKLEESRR
TRPC6 inhibitor: inhibitors of mouse TRPC6 channel; B-score at 10 µM; HEK293-TRPC6, membrane potential dye, ACh-evoked depolarization; stronger effect = lower value; hit rate 1.1% among 310,000;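 active = B-score under library mean minus 3 SD, initial fluorescence not abnormally high, positive integrated signal ratio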;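 also: B-score derived from integrated fluorescence ratio over the kinetic read; more negative B-score means stronger inhibition of depolarization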
TRPC4 block: inhibitors of mouse TRPC4 channel. Q9QUQ5. HEK293 TRPC4beta/mu-opioid, DAMGO-evoked Fluo4 calcium flux; stronger effect = lower value. B-score at 10 µM. hit rate 0.39% among 300,000. AID 2247;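 active = B-score over 3 SD under the library average, no early fluorescence shift, positive overall ratio signal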
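Assay system: HEK293 cells with stable TRPC4beta plus mu-opioid receptor expression. Dosing: single dose. Measured by: Fluo4 Ca2+ flux fluorescence. Also added: DAMGO in two steps, submaximal then maximal. Read-out: B score from integrated Fluo4 fluorescence ratio.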
TRPC4 potent: allosterically enhances the mouse TRPC4 cation channel | Q9QUQ5 | HEK293 TRPC4beta/mu-opioid, DAMGO EC20, Fluo-4 Ca2+ flux; stronger effect = higher value | B-score at 10 µM | hit rate 0.42% among 310,000 | AID 2227;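 active = B-score of calcium response area above 5 SD of library B-scores, with initial fluorescence ratio within 5 SD of library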
TRPC4 sel inh 2: mouse TRPC4 off-target activity of TRPC6 inhibitors, second screen. shares compounds with TRPC6 inhibitor. inhibition, % at 10 µM. AID 2776. hit rate 42% among 920. HEK293 TRPC4/MOR, membrane potential dye fluorescence; channel activated by saturating DAMGO dose;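 active = compounds whose fluorescence signal differed from control wells by over 3 SD, either direction, in both duplicate plates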
TRPC4 spec: mouse TRPC4 off-target activity of TRPC6 inhibitors; activity change, negative = inhibition, % at 10 µM; HEK293 TRPC4/mu-opioid, membrane potential fluorescence; shares compounds with TRPC6 inhibitor; hit rate 61% among 920;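 active = rise or fall in signal beyond 3 SD of buffer-only wells in both replicate plates, either sign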;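 also: integrated kinetic ratio of fluorescence range over baseline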
HEK293 MPD ctr 2-1: parental HEK293 nonspecific activity of TRPC6 inhibitors, second screen | shares compounds with TRPC6 inhibitor | hit rate 31% among 920 | signal change vs control, % at 10 µM | AID 2779 | parental HEK293 membrane potential dye fluorescence; maximal acetylcholine challenge after compound addition;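 active = membrane potential signal moving either way by over 3 SD of the maximum-effect control, in both duplicate plates, meaning non-specific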
HEK293 MPD ctr-1: counter-screen for TRPC6 inhibitors: effect in parental HEK293 cells; shares compounds with TRPC6 inhibitor; parental HEK293 membrane potential dye fluorescence; membrane potential signal change, % at 10 µM; hit rate 60% among 920;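 active = membrane potential signal shifting up or down by more than 3 SD of buffer-only wells, on both duplicate plates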
HEK293 MPD ctr-2: counter-screen for TRPC6 modulators: effect in parental HEK293 cells. shares compounds with TRPC6 inhibitor. membrane potential dye fluorescence. membrane potential signal change, % at 10 µM. hit rate 51% among 2,400;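 active = membrane potential signal moves up or down beyond 5 SD from buffer-only wells, on both duplicate plates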
HEK293 MPD ctr 2-2: parental HEK293 nonspecific activity of TRPC6 modulators, second screen; hit rate 14% among 2,400; AID 488926; shares compounds with TRPC6 inhibitor; membrane potential dye fluorescence; after compound, maximal acetylcholine stimulation; inhibition, % at 10 µM;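 active = membrane potential signal drops by more than 5 SD from the mean control signal, in both duplicate plates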
TRPC4/MOR mod: selectivity of TRPC6 modulators against mouse TRPC4; shares compounds with TRPC6 inhibitor; HEK293 TRPC4/mu-opioid, membrane potential fluorescence; percent change from control (negative = decrease, positive = increase), % at 10 µM; hit rate 69% among 2,400; AID 488927;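 active = membrane potential signal moved up or down beyond 5 SD of buffer control wells, in both duplicate plates, actives on both sides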
TRPC4/MOR inh 2: second check of whether TRPC6 modulators also affect mouse TRPC4 | inhibition, % at 10 µM | hit rate 55% among 2,400 | shares compounds with TRPC6 inhibitor | AID 488928 | HEK293 TRPC4/mu-opioid, membrane potential dye fluorescence; stimulated with maximal-effect DAMGO;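 active = drop in membrane potential signal beyond 5 SD of the control wells in both duplicate plates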;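 also: TRPC4 counter screen for TRPC6 hits run under conditions tuned for TRPC6 not TRPC4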
TRPC6 inh conf: confirmation of mouse TRPC6 inhibitors | shares compounds with TRPC6 inhibitor | HEK293-TRPC6, membrane potential dye, ACh-evoked depolarization | inhibition, % at 10 µM | hit rate 43% among 3,300;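 active = fluorescence ratio falls more than 5 SD below the full-stimulation control mean, in both duplicate runs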;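 also: integrated fluorescence ratio of peak minus minimum over baseline after agonist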
TRPC6 act confirm: mouse TRPC6 activator confirmation. shares compounds with TRPC6 inhibitor. HEK293-TRPC6 membrane potential dye fluorescence, FDSS. activation, % at 10 µM. hit rate 11% among 2,800. AID 488961;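 active = ratio signal rise beyond 5 SD above unstimulated control wells' mean, seen in both duplicate runs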
Numbers stand for hits; – = inactive; · = no result given.

SMILES	TRPC4 act	TRPC6 activator	TRPC6 inhibitor	TRPC4 block	TRPC4 potent	HEK293 MPD ctr-2	HEK293 MPD ctr 2-2	TRPC4/MOR mod	TRPC4/MOR inh 2	TRPC6 inh conf	TRPC6 act confirm	others
CC(=O)NCCn1c(SCc2ccccc2F)nc2ccccc2c1=O	–	–	–	–	–	·	·	·	·	·	·
COC(=O)c1[nH]c2ccc(Br)cc2c1NC(=O)C(C)N1CCN(C2CCCCC2)CC1 (centres undefined)	–	–	-7.6	–	–	·	·	·	·	88%	–	TRPC4 sel inh 2=42%;TRPC4 spec=-18%;HEK293 MPD ctr 2-1=29%;HEK293 MPD ctr-1=-144%
CCOC(=O)c1c(C)n(C)c2ccc(OC)c(NC(=O)CN3CCN(Cc4ccccc4)CC3)c12	–	–	-5.7	–	–	–	–	8.5%	39%	–	–
COc1ccccc1CN1CCN(C(CC(C)C)c2nnnn2Cc2cccs2)CC1 (centres undefined)	–	–	-7.2	–	–	·	·	·	·	–	·	TRPC4 sel inh 2=9.5%;TRPC4 spec=47%;HEK293 MPD ctr 2-1=231%;HEK293 MPD ctr-1=18%
N#Cc1c2c(c(NCc3ccco3)n3c1nc1ccccc13)CCC2	–	–	–	–	–	·	·	·	·	·	·
Cc1ccccc1NC(=O)CSc1nnc(Cc2ccccc2)c(=O)n1N	–	–	–	–	–	·	·	·	·	·	·
Cn1c(=O)[nH]c(=O)c2c1nc(N1CCN(Cc3ccccc3)CC1)n2CCSc1ncccn1	–	–	-7.91	–	–	-329.0%	96.5%	-59.0%	62.5%	58.0%	–
S=c1[nH]nc(-c2ccccc2)n1Cc1ccccc1	–	–	–	–	–	·	·	·	·	·	·
O=C(Nc1ccccc1)C1=C[C@@H](C2CCCCC2)C[C@@H](OCc2ccc(CO)cc2)O1	–	–	–	–	–	·	·	·	·	·	·
Cc1ccc(-c2nc(SC(C)C(=O)c3c(N)n(C)c(=O)n(C)c3=O)n[nH]2)cc1 (centres undefined)	–	–	–	–	–	·	·	·	·	·	·
CCOP(=O)(OCC)c1nc(-c2cccc3ccccc23)oc1NCc1ccccc1	–	–	–	–	–	·	·	·	·	·	·
COC(=O)c1oc2ccc(Br)cc2c1NC(=O)CN1CCN(C)CC1	–	–	-5.5	–	–	–	–	-16%	52%	48%	–
CC1CCCN(C(=O)C2COc3ccccc3O2)C1 (centres undefined)	–	–	-5	–	–	–	–	8.5%	–	49%	·
Cn1c(=O)c(=O)n(C)c2cc([N+](=O)[O-])c(N3CCOCC3)cc21	–	–	–	–	–	·	·	·	·	·	·
C/C(=N\NS(=O)(=O)c1c(C)cc(C)cc1C)c1ccncc1	–	–	–	–	–	·	·	·	·	·	·
CC(C)Cc1ccccc1O	–	–	–	–	–	·	·	·	·	·	·
CC(C)OC(=O)C(C)Nc1ccc(F)c(Cl)c1 (centres undefined)	–	–	–	–	–	·	·	·	·	·	·
COc1ccc2nc(C)cc(N3CCN(c4ccccc4)CC3)c2c1	–	–	-5.1	–	–	-174%	–	-41%	68%	–	–
COc1ccc(S(=O)(=O)N2CCN(c3ccc4nnc(-c5ccc(F)cc5)n4n3)CC2)cc1	–	–	-6.8	–	–	·	·	·	·	–	–	TRPC4 sel inh 2=–;TRPC4 spec=–;HEK293 MPD ctr 2-1=–;HEK293 MPD ctr-1=–
Cc1cccc2sc(N(CCN(C)C)C(=O)C3CCN(S(=O)(=O)c4cccs4)CC3)nc12	–	–	–	–	–	·	·	·	·	·	·
CCOCCCNC(=S)N1CCCN(c2nc3cc(C)ccc3cc2C#N)CC1	–	–	-10	–	–	·	·	·	·	75%	·	TRPC4 sel inh 2=–;TRPC4 spec=–;HEK293 MPD ctr 2-1=–;HEK293 MPD ctr-1=–
CCOC(=O)c1ccc2nc(C)c3c(c2c1)OC(C)C3 (centres undefined)	–	–	-5.2	–	–	-112%	–	-13%	–	–	–
CCN(CC)CCOC(c1ccccc1)c1ccc(C)cc1 (centres undefined)	–	–	–	–	–	·	·	·	·	·	·
O=C(Nc1cccc(S(=O)(=O)N2CCCCC2)c1)C1CC(=O)N(c2ccc3c(c2)OCCO3)C1 (centres undefined)	–	–	–	–	–	·	·	·	·	·	·
Cc1ccc2nc(NCc3ccccc3)[nH]c2c1	–	–	-6.53	-5	–	–	–	–	97.5%	49.0%	–
SMILES	TRPC4 act	TRPC6 activator	TRPC6 inhibitor	TRPC4 block	TRPC4 potent	HEK293 MPD ctr-2	HEK293 MPD ctr 2-2	TRPC4/MOR mod	TRPC4/MOR inh 2	TRPC6 inh conf	TRPC6 act confirm	others
COc1ccc(C)cc1Nc1nc(N)c2ccccc2n1	–	–	-10.2	–	–	-221.0%	112.5%	-52.0%	91.0%	100.0%	–
CC(C)(C)[C@H]1CCC(=O)N([C@H](CN=[N+]=[N-])Cc2ccccc2)CC1	–	–	–	–	–	·	·	·	·	·	·
CCn1cc(CN2CCC(n3nccc3NC(=O)C3CCCC3)CC2)cn1	–	–	–	–	–	·	·	·	·	·	·
CCN(CC(=O)Nc1ccc(N2CCOCC2)cc1)C(=O)c1ccc(C(F)(F)F)cc1	–	–	–	–	–	·	·	·	·	·	·
Cc1ccc(NC(=O)CSc2nc3ccccc3c(=O)n2CCCN2CCCCC2)cc1C	–	–	-7.88	–	–	·	·	·	·	–	–	TRPC4 sel inh 2=33.0%;TRPC4 spec=5.6%;HEK293 MPD ctr 2-1=219.0%;HEK293 MPD ctr-1=9.0%
CCc1ccccc1NC(=S)Nn1cnnc1	–	–	–	–	–	·	·	·	·	·	·
C[N+]1(CCCOC(=O)C2(c3ccccc3)CCCC2)CCOCC1	–	–	-5.4	–	–	–	–	–	–	–	–
CCC1=[N+](C)c2cccc3cccc(c23)N1C	–	–	-6	–	–	-344%	–	-52%	47%	42%	–
O=C(CN1CCCCC1)N1c2ccccc2CCc2ccccc21	–	–	-6.5	–	–	100%	–	17%	–	–	·

Bioassay records: PubChem, Johns Hopkins Ion Channel Center
